Screening data deposited in PubChem by several laboratories.
In the library only some 4.8% were active in any assay of this set; here they are far more common.
CSC inhib: cancer stem cell inhibition; cancer stem cell-like cells viability, luminescence; actives 1.1% (n = 300,000); inhibition, % at 7.5 µM; in the data active = inhibition above about 75%; inconclusive = no clear call, values can overlap the other calls; tested in HMLE shEcad cells
SKKanGAS inh: blocks kanamycin growth of S. pyogenes SKKanGAS strain | AID 1662 | BacTiter-Glo, 6 h | inhibition, % at 7.5 µM | actives 1.3% (n = 300,000);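 active = mean replicate score, as percent of positive control median, at least 50; inconclusive = mean below 50 but one replicate at or above 50; inactive = mean and every replicate below 50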;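 also: strain carries kanamycin resistance gene driven by streptokinase promoter and grows in 40 µg/ml kanamycin; loss of luminescence reflects streptokinase promoter inhibition or plain growth inhibition; 0% = median of DMSO wells and 100% = positive control at its reference dose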
Beta cell apopt: beta cell apoptosis inhibition; protection from apoptosis, % (concentration not given with the values); INS-1E cytokine-induced death, ATP luminescence, 48 h; percent of positive-control rescue, neutral wells zero; actives 0.8% (n = 300,000);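 active = Every replicate reaches about 75%, or at least half do and their mean reaches it too, limit read from the data; inconclusive = At least half of replicates reach the limit but their mean does not; inactive = Under half of replicates reach the limit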;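 also: 0% = cytokine-treated negative control wells and 100% = positive control rescue; higher means more ATP so stronger rescue from cytokine killing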
UPR XBP1 act: adaptive UPR (XBP1) activation; activation, % at 20 µM; CHO-XBP1 luciferase reporter, IRE1-XBP1 UPR activation, luminescence; percent of tunicamycin response, DMSO as zero; actives 0.33% (n = 330,000);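 active = versus positive control, 20 µM dose yields 30% or more activation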;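 also: 100% = tunicamycin at 10 µg/mL and 0% = DMSO only wells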
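Assay system: IRE1-XBP1 luciferase reporter CHO line. Input: 1000 cells/well. Buffer or medium: F12 with 10% serum. Doses: 20 µM, 1% DMSO. Times: overnight seeding at 37 °C, 6 h compound treatment at 37 °C. Technique: Steady-Glo luciferase glow luminescence, 10 min after reagent addition.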
Mdm2-MdmX inh: disrupts the human Mdm2-MdmX interaction; O15151+Q00987; SaOS-2 split-luciferase Mdm2/MdmX complementation, luminescence; inhibition, % at 8 µM; actives 3% (n = 330,000);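 active = inhibition of at least 50% at 8 µM in the primary screen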
CHOP UPR activ: activators of apoptotic arm of unfolded protein response (CHOP); CHO-CHOP luciferase reporter, UPR activation, luminescence; percent of tunicamycin response over DMSO baseline; activation, % at 10 µM; actives 0.34% (n = 330,000); AID 449763;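 active = at 10 µM dose, activation of 40% or more, normalized to positive control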;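 also: 100% = tunicamycin at 10 µg/mL and 0% = DMSO alone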
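Test system: CHO-CHOP cells, stable luciferase reporter of PERK-eIF2a-CHOP signalling | Quantity: 500 CHO-CHOP cells per well | Buffer or medium: F12 plus 10% serum | Compound dosing: 10 µM single point, 0.5% DMSO | Schedule: 6 h compound treatment, 37 °C | Signal: Luciferase luminescence | Control set: Tunicamycin high control, DMSO low control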
* marks the source's active call; other numbers are inactive results; ? = inconclusive; / = no result given.

SMILES	CSC inhib	SKKanGAS inh	Beta cell apopt	UPR XBP1 act	Mdm2-MdmX inh	CHOP UPR activ
CN1CCN(Cc2ccc3ccccc3c2)CC1	-6	0	-7	-4	3	-1
CC(Cc1ccccc1)NC(=O)CCCCC(=O)NC(C)Cc1ccccc1 (stereo not given)	-1	0	0	-6	11	0
C=CCN1CC[C@]23c4c5ccc(O)c4OC2C(=O)CC[C@@]3(O)C1C5 (stereo not given in full)	-13	3	-3	13	-16	0
O=C(N/N=C/c1c(O)n(C2CCCCC2)c(=S)[nH]c1=O)c1ccccc1	8	80*	20	2	33	-1
CC(=O)N1N=C(c2cccnc2)CC1c1ccccc1O (stereo not given)	-15	-3	1	-3	-19	-1
COc1cc(/C=C2\C(=O)NC(=O)N(c3ccccc3)C2=O)cc(OC)c1OC	-2	2	-11	-3	33	-1
COc1cc(/C=C/c2nc3ccccc3c(=O)n2-c2cccc(O)c2)ccc1O	25	10	9	5	42	1
Clc1ccc(CCC(Cn2ccnc2)Sc2c(Cl)cccc2Cl)cc1 (stereo not given)	86*	/	16	-10	42	0
CN(C)[C@@H]1C(=O)C(C(N)=O)=C(O)[C@@]2(O)C(=O)C3=C(O)c4c(O)cccc4[C@@](C)(O)C3[C@H](O)C12 (stereo not given in full)	-11	106*	-1	-6	16	-1
Cc1nc2ccccc2c(=O)n1/N=C/c1cc(Br)cc(Br)c1O	10	99*	/	0	17	0
COCCCn1c(N)c(C(=O)Nc2ccccc2)c2nc3ccccc3nc21	33	50*	-1	5	48	1
CC[N+](C)(CC)CCCCOc1ccc2c(c1)C(=O)c1cc(OCCCC[N+](C)(CC)CC)ccc1-2	-4	8	-1	-2	2	-1
CCCCn1c(=O)c(C(=O)NCCc2ccccc2)c(O)c2ccccc21	45	54*	-3	-7	6	1
CC(=O)N1N=C(c2c(O)n(C)c(=O)n(C)c2=O)CC1c1ccccc1 (stereo not given)	34	51*	10	-5	23	-3
Cc1ccc(-c2nc3ccccc3c(=O)n2-c2ccc(O)cc2)cc1	-15	-2	-5	-1	8	0
O=[N+]([O-])c1cc(Cl)c(O)c(-[n+]2c(-c3ccccc3)cc(-c3ccccc3)cc2-c2ccccc2)c1	-3	4	14	-5	14	1
COCCCNC(=O)c1c(NC(=O)c2ccccc2Cl)n(Cc2ccccc2)c2nc3ccccc3nc12	0	32	7	0	24	-1
O=c1[nH]c(CN2CC=C(c3ccccc3)CC2)nc2scc(-c3ccccc3)c12	81*	64*	-7	-3	8	1
O=C(N/N=C/c1c(O)n(Cc2ccco2)c(=O)[nH]c1=O)c1ccccc1O	7	68*	-3	-2	-36	1
Cc1ccc(-n2c(-c3cccs3)nc3ccccc3c2=O)cc1	78*	6	-9	-3	-17	0
N=C(N)c1c(O)n(C2CCCCC2)c(=O)n(C2CCCCC2)c1=O	102*	13	57	7	39	0
Cc1ccc(CN2C3CCCC2CC(NC(=S)NCc2ccccc2)C3)cc1 (stereo not given)	-7	-8	11	4	37	1
CCCCCCOc1ccc(CN2CCN(C)CC2)cc1	/	-9	109*	-3	40	1
CCC(C)n1c(O)c(/C=N/Nc2ccccc2)c(=O)[nH]c1=S (stereo not given)	83*	?	2	1	7	2
CCCCn1c(NC(=O)c2ccc(Br)o2)c(C(=O)OCC)c2nc3ccccc3nc21	13	/	6	62*	10	7
SMILES	CSC inhib	SKKanGAS inh	Beta cell apopt	UPR XBP1 act	Mdm2-MdmX inh	CHOP UPR activ
COCCNC(=O)c1c(NC(=O)c2ccco2)n(Cc2ccccc2)c2nc3ccccc3nc12	-3	68*	-20	0	20	-1
CCCCCCn1c(=O)c(C(=O)Nc2c(C)n(C)n(-c3ccccc3)c2=O)c(O)c2ccccc21	41	89*	3	4	16	1
O=C(Nc1ccc(C(F)(F)F)cc1)c1cccn(Cc2ccc3c(c2)OC(F)(F)O3)c1=O	90*	13	-2	3	22	0
O=C(CNC1CCCCC1)N1CCC2(CC1)OCCO2	-14	-8	0	-1	5	-2
C#CC1(OC(=O)c2ccccc2)CC(C)N(C)CC1C (stereo not given)	-15	-2	-16	-6	11	2
O=C(N/N=C/c1c(O)n(Cc2ccc(F)cc2)c(=S)[nH]c1=O)c1ccncc1	5	101*	-10	1	17	0
CC1=NN(c2ccccc2)C(=O)C1/C=C1\C(=O)NC(=O)N(c2ccc(C)c(C)c2)C1=O (stereo not given)	5	4	-2	-3	-20	0
O=C(c1ccccc1)C1NC1c1ccccc1 (stereo not given)	-7	6	5	6	-9	2
O=[N+]([O-])NC1=NCCN1Cc1ccc(Cl)nc1	-5	5	6	-7	44	-4
Cc1ccc(-c2cc(-c3ccc(C)cc3)[n+](-c3ccc(C(=O)[O-])cc3)c(-c3ccc(C)cc3)c2)cc1	17	78*	98*	-3	36	3
O=C1NC(=O)C(=Cc2ccc(OCC(=O)N3CCOCC3)cc2)C(=O)N1	-10	-5	-4	0	6	2
CC(=O)Nc1ccccc1C(=O)OCc1ccc(F)cc1	11	-4	3	0	10	2
COC(=O)C1=C(c2cc3ccccc3o2)C[C@@H]2CC[C@H]1N2C(=O)NCc1ccco1	-10	-1	-2	-2	21	2
COc1ccc(OC)c(N=Cc2c(O)n(Cc3ccccc3)c(=S)[nH]c2=O)c1	-2	51*	-3	12	3	6
CC(=Nc1ccccc1N)c1c(O)n(C)c(=O)[nH]c1=O	-6	3	-6	-4	12	-2
O=C(NC1CONC1=O)OCC(Cl)(Cl)Cl (stereo not given)	77*	5	41	0	14	0
C[C@H]1O[C@@H](OC2CC[C@]3(C=O)[C@H]4CC[C@]5(C)[C@@H](C6=CC(=O)OC6)CC[C@]5(O)[C@@H]4CC[C@]3(O)C2)CC2OC(C)(C)OC21 (stereo not given in full)	101*	0	-2	/	/	/
CC1CN=C(Nc2ccccc2)S1 (stereo not given)	6	-12	1	-5	5	0
CCOc1ccc(N2C(=O)/C(=C/c3ccco3)C(=O)NC2=S)cc1	-13	-2	-2	-5	24	37
Cc1ccc(-n2nc(C)c(C3C(C#N)=C(N)Oc4c3c(=O)oc3ccccc43)c2Cl)cc1 (stereo not given)	/	119*	/	/	/	/
CC1=Nc2ccccc2/C1=C/c1c(O)n(C)c(=O)[nH]c1=O	12	0	-7	-3	-5	1
O=C1NC(=O)C(CCc2ccncc2)(C2CCCCC2)C(=O)N1	7	3	-8	1	14	0
